Hits are enriched below; roughly 2.3% of the tested compounds scored in any of these assays.
OXTR potentiator: human OXTR potentiators, primary screen, fluorescence, CHO-OTR cells, Fluo-8 calcium | activation, % at 3 µM | Fluo-8 calcium fluorescence, potentiator mode; 0% = oxytocin EC15, 100% = EC100 | Oxytocin receptor (Homo sapiens), P30559 | AID 2445, 2010 | actives 0.061% (n = 320,000);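 active = activation above that plate's cutoff, the mean activation of tested compounds plus 3 SD, cut at about 6.6% in these data, passing the limit was not always enough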
Target sequence (P30559 whole entry, looked up): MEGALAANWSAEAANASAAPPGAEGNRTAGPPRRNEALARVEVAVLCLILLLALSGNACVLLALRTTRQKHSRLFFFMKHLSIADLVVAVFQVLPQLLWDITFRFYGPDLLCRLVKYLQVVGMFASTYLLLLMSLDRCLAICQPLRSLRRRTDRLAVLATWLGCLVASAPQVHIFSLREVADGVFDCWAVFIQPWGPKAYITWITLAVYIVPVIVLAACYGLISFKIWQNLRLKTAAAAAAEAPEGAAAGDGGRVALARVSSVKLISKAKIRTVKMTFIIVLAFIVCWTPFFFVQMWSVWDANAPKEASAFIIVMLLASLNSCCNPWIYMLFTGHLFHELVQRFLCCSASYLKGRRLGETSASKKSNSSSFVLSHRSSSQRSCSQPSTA
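Replication – single well per compound, singlicate · Assay system – CHO cell line stably expressing human OTR · Timing – 6 min pre-incubation, 100 s read · Measure – normalized max/min fluorescence ratio, % activation · Doses – 3.0 µM, one dose · Detection – Fluo-8 calcium dye fluorescence · Probe or stimulus – oxytocin near EC15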
TAAR1 agonist: human TAAR1 agonists, primary screen, Fluo-8 calcium fluorescence, CHO RD-HGA16 cells | Trace amine-associated receptor 1 (Homo sapiens), Q96RJ0 | vehicle wells 0%, saturating PEA agonist 100% | activation, % at 3 µM | actives 0.99% (n = 360,000);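 active = activation above the mean activation of all test compounds in the run plus 3 SD, cut at about 38% in these data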
Target sequence (Q96RJ0 whole entry, looked up): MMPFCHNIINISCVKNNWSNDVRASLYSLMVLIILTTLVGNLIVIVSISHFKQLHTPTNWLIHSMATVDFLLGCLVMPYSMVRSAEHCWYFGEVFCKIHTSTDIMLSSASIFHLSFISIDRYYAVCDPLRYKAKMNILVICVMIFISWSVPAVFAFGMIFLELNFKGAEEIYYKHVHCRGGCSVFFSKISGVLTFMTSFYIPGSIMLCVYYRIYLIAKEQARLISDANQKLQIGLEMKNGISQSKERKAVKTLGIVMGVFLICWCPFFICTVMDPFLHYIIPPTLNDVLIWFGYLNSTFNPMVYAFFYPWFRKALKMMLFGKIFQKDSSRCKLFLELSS
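Assay system – CHO-derived RD-HGA16 cells with stable Gα16 and human TAAR1 · Compound dosing – one-point dosing at 3 µM (nominal) · Incubation – 17-24 h seeding, 75 min 37 °C dye, 30 min RT · Measured by – kinetic Fluo-8 calcium fluorescence · Control set – DMSO vehicle as 0%, PEA at EC100 as 100% · Repeats – single well for each compound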
TAAR1 antag: human TAAR1 antagonists, primary screen, Fluo-8 calcium fluorescence, CHO RD-HGA16 cells; antagonist; Trace amine-associated receptor 1 (Homo sapiens), Q96RJ0; actives 1.5% (n = 360,000); AID 624466, 2012; inhibition, % at 3 µM;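 active = inhibition above a per-plate cutoff, the mean inhibition of test compounds on that plate plus 3 SD, cut at about 49% in these data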
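test system = CHO RD-HGA16 cells bearing hTAAR1 | replication = singlicate | controls = DMSO-only wells and EC80 β-PEA-stimulated wells | reagent = EC80 β-phenethylamine stimulus | read-out basis = percent inhibition of PEA-evoked calcium signal, max/basal emission ratio | schedule = seeding 17-24 h prior, 75-min 37 °C, 30-min RT dye loading | signal = kinetic Fluo-8 calcium fluorescence measurement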
V1aR counter: agonists of human V1a receptor, primary screen, counter-screen for OXTR agonist project, fluorescence, CHO-V1R cells; actives 0.25% (n = 320,000); activation, % at 3 µM; Fluo-8 calcium fluorescence, agonist mode; 0% DMSO, 100% 3 nM vasopressin;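 active = activation above the mean activation of all tested compounds plus 3 SD, per screening run, cut at about 20% in these data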;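 also: signal is peak over basal fluorescence ratio across a 100 second FLIPR read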
OXTR ag: human OXTR agonists, primary screen, fluorescence, CHO-OTR cells, Fluo-8 calcium. Oxytocin receptor (Homo sapiens), P30559. Fluo-8 calcium fluorescence; normalized: DMSO 0%, oxytocin 100%. activation, % at 3 µM. actives 0.32% (n = 320,000). AID 2435, 2010;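 active = activation above the mean of all tested compounds plus 3 SD, cutoff set per screening run, cut at about 20% in these data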;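 also: peak over basal fluorescence ratio from a 100 s FLIPR kinetic read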
TAAR1 ag conf: human TAAR1 agonists, retest of hits, confirmation, Fluo-8 calcium fluorescence, CHO RD-HGA16 cells | shares compounds with TAAR1 agonist | actives 82% (n = 2,400) | activation, % at 3 µM | AID 651783, 2012 | scaled: DMSO 0%, maximal phenethylamine 100%;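 active = activation above a cutoff set at the run's mean compound activation plus 3 SD, cut at about 39% in these data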
Ga16 ag counter: nonselective calcium mobilization agonists, CHO-Ga16 cells, counter-screen for hTAAR1 agonist project, cell-based, fluorescence, CHO-Ga16 parental line | shares compounds with TAAR1 agonist | Fluo-8 calcium fluorescence; normalized to maximal ATP response, DMSO zero | activation, % at 3 µM | actives 50% (n = 2,400) | AID 651787, 2012;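 active = activation above the run cutoff, the mean activation over all tested wells plus 3 SD, cut at about 12% in these data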
TAAR1 desens: TAAR1 desensitization by agonist hits, confirmation, counter-screen for TAAR1 agonist project, cell-based, fluorescence, tachyphylaxis | shares compounds with TAAR1 agonist | CHO RD-HGA16 hTAAR1, Fluo-8 calcium, beta-PEA response inhibition | inhibition, % at 3 µM | actives 46% (n = 2,400);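 active = inhibition above the run cutoff, the mean inhibition of all test compounds plus 3 SD, cut at about 49% in these data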;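 also: beta-PEA stimulus applied at its EC80; loss of beta-PEA calcium signal after compound pretreatment read as receptor desensitization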
Ga16 nonsel ant: inhibition of ATP-evoked calcium response in CHO-Ga16 cells, counter-screen for TAAR1 agonist project, cell-based, fluorescence; inhibition, % at 3 µM; AID 651952, 2012; CHO-Ga16 ATP-induced calcium, Fluo-8 fluorescence; shares compounds with TAAR1 agonist; actives 39% (n = 2,400);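 active = inhibition above the plate's mean compound inhibition plus 3 SD, computed per plate, cut at about 22% in these data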
Numbers stand for hits; - = inactive; . = no result shown.

SMILES | OXTR potentiator | TAAR1 agonist | TAAR1 antag | V1aR counter | OXTR ag | TAAR1 ag conf | Ga16 ag counter | TAAR1 desens | Ga16 nonsel ant
CCCCCNCC(=O)Nc1cccc(C(=O)Nc2cccc(C(F)(F)F)c2)c1 | - | 72 | 50 | - | - | 76 | 46 | 56 | 46
O=C(O)C1C2CCC(C2)C1C(=O)NCCc1ccc(F)cc1 (centres undefined) | - | 78 | 79 | - | - | 77 | - | 55 | -
C#CCN1CC(COc2ccccc2)Oc2cccc(Oc3ccc(C(C)C)cc3)c2S1(=O)=O (centres undefined) | . | - | - | . | . | . | . | . | .
O=C(N[C@H](C(=O)N1CCC[C@H]1C(=O)NCCc1ccccc1Cl)C1CCCCC1)C1CC1 | . | 45.9 | - | . | . | 73.2 | - | 78.4 | -
CCc1nc2ccc(C(=O)Nc3ccc(NC(C)=O)cc3)cn2c1N(C)CCC(C)C | . | - | - | . | . | . | . | . | .
Cc1ccccc1-c1ccc2c(c1)[C@@H]1C[C@H](N(C)S(=O)(=O)c3ccc(Cl)cc3)[C@H]([C@H](C)O)CN1CC2 | . | - | - | . | . | . | . | . | .
NC(Cc1ccc(F)cc1)c1csc(Nc2ccc(S(N)(=O)=O)cc2)n1 (centres undefined) | . | 61 | - | . | . | 76 | - | 53 | -
Cc1cc(NC(=O)c2cc(-c3ccncc3)nc3ccccc23)ccc1Br | - | - | - | - | - | . | . | . | .
O=c1cc(N2CCc3ccccc3C2)[nH]c(=O)n1-c1ccccc1Cl | - | 79 | - | - | - | 62 | - | - | -
Cc1ccccc1C(=O)c1cccn1CC(=O)NCc1ccccc1Cl | - | 50 | - | - | - | - | - | - | -
Cc1cc(Cl)ccc1OCC(=O)NN1C(=O)C2C3C=CC(C3)C2C1=O (centres undefined) | - | - | - | - | - | . | . | . | .
COc1ccc(C(=O)NC(=S)NNC(=O)c2ccncc2)cc1Br | - | 60 | - | - | - | - | 32 | - | -
CCn1cc(S(=O)(=O)NCCc2ccccc2OC)cn1 | - | 46 | - | - | - | 59 | - | - | -
COC(=O)c1cc(NC(=O)c2ccccc2)c(=O)oc1/C=C/Nc1ccc(Oc2ccccc2)cc1 | . | 50 | 68 | . | . | 62 | 73 | 85 | 87
Oc1ccc(/C=N/Nc2ccnc3cc(Cl)ccc23)cc1O | - | 97 | 65 | - | - | 106 | - | 92 | -
CCCOc1ccc(-c2c(C(=O)N/N=C/c3ccc(OC)cc3)nnn2-c2nonc2N)cc1 | - | - | - | - | - | . | . | . | .
O=C(O)CCCN1C(=O)/C(=C/c2ccc(-c3nc4ccccc4s3)o2)SC1=S | - | 72 | 82 | - | - | 55 | 39 | 84 | 67
COCC(=O)N1CCC(Oc2ccc(C(=O)NC3CCOC(C)(C)C3)cc2)CC1 (centres undefined) | - | - | - | - | - | . | . | . | .
C[C@@H](C(=O)NCCc1ccccc1)N1C(=O)N2CCc3c([nH]c4ccccc34)[C@@]2(C)C1=O | - | 71 | 68 | - | - | 68 | - | - | -
Cc1ccc(C(=O)CSc2ccc(-c3cccnc3)nn2)cc1 | - | - | - | - | - | . | . | . | .
CCCCN1Cc2ccccc2Oc2cc(Br)ccc2S1(=O)=O | . | 49 | - | . | . | 69 | 55 | - | -
Cc1ccc(C(=O)c2cnc3ccccc3c2-c2ccccc2)cc1 | - | - | - | - | - | . | . | . | .
O=C(C1CC1)N1CCC(c2nc(-c3ccc(S(=O)(=O)NCC4CCCO4)cc3)no2)CC1 (centres undefined) | - | - | - | - | - | . | . | . | .
COC(=O)C(/C=N/OCc1ccc([N+](=O)[O-])cc1)NC(=O)c1cccc(Cl)c1 (centres undefined) | - | 95 | 88 | 38 | 32 | 94 | 51 | 78 | 41
OC(COc1ccccc1F)CN1CCC(Cc2ccccc2)CC1 (centres undefined) | - | - | - | - | - | . | . | . | .
SMILES | OXTR potentiator | TAAR1 agonist | TAAR1 antag | V1aR counter | OXTR ag | TAAR1 ag conf | Ga16 ag counter | TAAR1 desens | Ga16 nonsel ant
Cc1nnc(NC(=O)c2sc3nc(-c4cccs4)cc(C(F)(F)F)c3c2N)s1 | - | 78 | 89 | 44 | 98 | 62 | 77 | 80 | 80
Cc1ccc(S(=O)(=O)N2CCN(C(=O)c3ccc(COc4ccccc4)o3)CC2)cc1 | - | - | - | - | - | . | . | . | .
CCc1nc2ccc(C(=O)NCc3ccc(OC)cc3)cn2c1N(C)Cc1ccc(OC)cc1 | . | - | - | . | . | . | . | . | .
O=C(NC(CC1=CCCCC1)c1ccccc1)C(F)(F)F (centres undefined) | . | - | - | . | . | . | . | . | .
O=C(c1ccccc1NS(=O)(=O)c1cccc(C(F)(F)F)c1)N1CCc2ccccc21 | - | - | - | - | - | . | . | . | .
O=C(Nc1ccc(F)cc1)Nc1ccc(Oc2ncnc3cc(Cl)ccc23)nc1 | - | 56 | - | - | - | 75 | - | 81 | -
Cc1ccc(SCc2nc(-c3ccncc3)no2)cc1 | - | 52 | - | - | - | - | - | - | -
COc1cc2[nH]c(=O)n(C3CCCCC3)c(=O)c2cc1OC | - | - | - | - | - | . | . | . | .
O=[N+]([O-])c1ccc(NC(=S)N2CCc3ccccc3C2)cc1 | - | 60 | - | - | - | 81 | - | 63 | 22
COc1ccc(/C=C/c2cc[n+](C(=O)Cc3ccccc3)cc2)cc1 | - | 47 | - | - | - | 70 | - | - | -
CCc1ccc(NC(=O)C(CC)c2ccccc2)cc1 (centres undefined) | - | 71 | - | 35 | 27 | 67 | 38 | 65 | 39

Screening results from PubChem.
